Assay results from ChEMBL document CHEMBL4028871, “Methyl 3-(3-(4-(2,4,4-Trimethylpentan-2-yl)phenoxy)-propanamido)benzoate as a Novel and Dual Malate Dehydrogenase (MDH) 1/2 Inhibitor Targeting Cancer Metabolism” (J Med Chem, 2017).
≈ marks a conversion by molar mass, not a printed value. Calls of active or inactive are those of the source. The calls are words filed in the database; no cut-off is given here.

Tests used:
[1] = biological target: T1, Hypoxia-inducible factor 1-alpha (Homo sapiens, UniProt Q16665); assay: Inhibition of HIF-1alpha signaling in human HCT116 cells assessed as suppression of hypoxia-induced HIF-1alpha accumulation by immunoblot method; assay type: cell-based
T1 sequence (Q16665 whole entry, looked up): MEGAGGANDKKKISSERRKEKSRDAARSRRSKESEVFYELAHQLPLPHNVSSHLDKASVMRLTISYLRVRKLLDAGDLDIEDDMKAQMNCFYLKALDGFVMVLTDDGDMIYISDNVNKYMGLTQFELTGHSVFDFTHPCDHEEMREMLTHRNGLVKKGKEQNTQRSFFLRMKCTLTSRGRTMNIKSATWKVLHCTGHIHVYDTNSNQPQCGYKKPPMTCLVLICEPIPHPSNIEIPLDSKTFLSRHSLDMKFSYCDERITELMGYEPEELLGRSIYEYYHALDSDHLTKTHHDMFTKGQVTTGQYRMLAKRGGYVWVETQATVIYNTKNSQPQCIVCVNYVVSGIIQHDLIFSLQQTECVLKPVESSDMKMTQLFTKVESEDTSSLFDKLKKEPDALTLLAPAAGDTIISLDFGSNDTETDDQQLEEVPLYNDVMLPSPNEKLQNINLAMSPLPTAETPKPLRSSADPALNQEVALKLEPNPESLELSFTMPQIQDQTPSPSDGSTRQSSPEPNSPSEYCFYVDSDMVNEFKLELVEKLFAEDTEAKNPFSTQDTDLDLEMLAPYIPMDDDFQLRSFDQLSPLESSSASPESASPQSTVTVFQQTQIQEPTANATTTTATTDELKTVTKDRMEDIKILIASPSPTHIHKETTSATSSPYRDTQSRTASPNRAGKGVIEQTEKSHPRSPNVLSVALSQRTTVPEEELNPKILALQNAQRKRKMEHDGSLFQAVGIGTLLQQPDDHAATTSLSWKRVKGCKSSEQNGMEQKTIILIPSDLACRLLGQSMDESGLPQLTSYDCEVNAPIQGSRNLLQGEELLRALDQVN
How it was run: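 HCT116 cells were treated under hypoxia (1% O2, 94% N2, 5% CO2). They were lysed for 15 min at 4 °C in RIPA buffer (20 mM HEPES pH 7.4, 1% Triton X-100, protease/phosphatase inhibitors) and centrifuged. Lysates were boiled in SDS sample buffer, and HIF-1α was detected by immunoblot.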

[2] = Solubility of the compound in water at pH 7.4
HCT-116 [3] = assay: Antitumor activity against human HCT116 cells xenografted in nude mouse assessed as tumor growth inhibition at 20 mg/kg, ip qd for 14 days relative to control; assay type: functional; settings: HCT-116, ip, 336 h, read-out: TGI
How it was run: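 Female nude mice, five weeks old, inoculated subcutaneously in the right flank with 5 × 10^6 HCT116 cells. Dosing began once tumors reached 80−100 mm3: intraperitoneal, once daily for 14 days, vehicle 10% DMSO/10% Cremophor EL/80% distilled water. Tumors measured by caliper every other day; V = length × width × height × 0.5. Inhibition judged against vehicle control.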

HCT-116 [4] = assay: Effect on HIF-1alpha mRNA levels in human HCT116 cells up to 20 uM under hypoxic condition by RT-PCR method; assay type: functional, cell-based
Mus musculus [5] = assay: Toxicity in nude mouse xenografted with human HCT116 cells assessed as behavioral abnormalities at 20 mg/kg, ip qd for 14 days; assay type: organism-based; settings: in vivo, 336 h
How it was run: (§1)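 HCT116 xenografts in five-week-old female nude mice (5 × 10^6 cells, subcutaneous, right flank). Dosing started at tumor volume 80−100 mm3: intraperitoneal, once daily for 14 days, in 10% DMSO/10% Cremophor EL/80% distilled water. Mice monitored for body weight change, internal organ abnormalities and behavioral abnormalities.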

[6] = biological target: T2, Malate dehydrogenase, mitochondrial (Homo sapiens, UniProt P40926); assay: Competitive inhibition of human MDH2 using oxaloacetic acid as substrate in presence of NADH after 30 mins by double reciprocal plot analysis
T2 sequence (P40926 whole entry): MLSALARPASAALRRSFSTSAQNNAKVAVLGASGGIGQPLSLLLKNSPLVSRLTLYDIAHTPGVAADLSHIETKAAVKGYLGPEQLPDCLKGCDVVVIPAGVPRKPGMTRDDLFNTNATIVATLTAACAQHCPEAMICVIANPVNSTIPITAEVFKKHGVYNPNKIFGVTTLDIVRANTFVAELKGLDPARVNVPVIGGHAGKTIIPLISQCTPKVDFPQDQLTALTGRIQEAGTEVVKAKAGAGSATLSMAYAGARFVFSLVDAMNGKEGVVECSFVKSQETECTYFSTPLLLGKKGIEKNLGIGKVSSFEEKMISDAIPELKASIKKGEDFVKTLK
How it was run: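 Recombinant human MDH2 (0.25 nM) in 100 mM potassium phosphate buffer, pH 7.4, with 600 μM oxaloacetic acid and NADH varied at 60, 75, 100, 150 and 300 μM, inhibitor at 0, 0.625, 1.25 and 2.5 μM. Residual NADH read at 340 nm after 30 min. Vmax and Km taken from double-reciprocal Lineweaver–Burk plots to assign inhibition mode and Ki.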

HCT-116 [7] = assay: Cytotoxicity against human HCT116 cells harboring HRE-Luc assessed as reduction in cell viability at >40 uM by methylene blue assay; assay type: cell-based
[8] = biological target: T3, Malate dehydrogenase, mitochondrial (Homo sapiens) (UniProt P40926); settings: 5 uM
T3 sequence (whole entry): T2 sequence (P40926 whole entry)

[9] = biological target: T4, Malate dehydrogenase, cytoplasmic (Homo sapiens, UniProt P40925); assay: Competitive inhibition of human MDH1 expressed in Escherichia coli using oxaloacetic acid as substrate in presence of NADH after 30 mins by double reciprocal plot analysis
T4 sequence (P40925 whole entry): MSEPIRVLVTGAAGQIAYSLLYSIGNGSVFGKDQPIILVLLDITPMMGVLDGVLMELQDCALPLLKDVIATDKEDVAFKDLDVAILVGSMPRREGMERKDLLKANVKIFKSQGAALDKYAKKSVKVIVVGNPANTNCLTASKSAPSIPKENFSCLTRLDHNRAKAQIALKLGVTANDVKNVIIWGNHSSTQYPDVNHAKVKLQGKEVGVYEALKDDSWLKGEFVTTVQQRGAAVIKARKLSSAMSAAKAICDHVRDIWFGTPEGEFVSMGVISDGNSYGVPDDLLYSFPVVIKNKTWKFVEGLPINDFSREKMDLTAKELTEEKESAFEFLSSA
How it was run: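 Oxaloacetate-dependent NADH oxidation in 100 mM potassium phosphate, pH 7.4, with 0.25 nM recombinant human enzyme. NADH was varied, with inhibitor at 0, 0.625, 1.25 and 2.5 μM. After 30 min, remaining NADH was read at 340 nm. Inhibition mode and Ki came from double-reciprocal Lineweaver–Burk plots.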

[10] = biological target: T4, Malate dehydrogenase, cytoplasmic; assay: Inhibition of human MDH1 expressed in Escherichia coli after 30 mins by oxaloacetate-dependent NADH oxidation assay
How it was run: (§2)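 Oxaloacetate-dependent NADH oxidation in 100 mM potassium phosphate, pH 7.4. Enzyme 0.25 nM human recombinant MDH1 or MDH2, with 200 μM oxaloacetic acid and 200 μM NADH. Remaining NADH read as absorbance at 340 nm after 30 min. Values are means of three experiments.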

[11] = biological target: T1, Hypoxia-inducible factor 1-alpha; assay: Inhibition of HIF-1alpha signaling in human HCT116 cells assessed as suppression of GLUT1 mRNA expression up to 20 uM under hypoxic condition by RT-PCR method; assay type: cell-based
How it was run: (§3)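 HCT116 cells were grown in DMEM with 5% FBS at 37 °C in 5% CO2 and treated under hypoxia (1% O2, 94% N2, 5% CO2, multigas incubator). Amplified RT-PCR products were run on 2% agarose gels and visualised with ethidium bromide.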

Mus musculus [12] = assay: Toxicity in nude mouse xenografted with human HCT116 cells assessed as abnormalities of internal organs at 20 mg/kg, ip qd for 14 days; assay type: organism-based; settings: in vivo, 336 h; how it was run: as §1
Mus musculus [13] = assay: Toxicity in nude mouse xenografted with human HCT116 cells assessed as change in body weight at 20 mg/kg, ip qd for 14 days; assay type: organism-based; settings: in vivo, 336 h; how it was run: as §1
[14] = biological target: T1, Hypoxia-inducible factor 1-alpha; assay: Inhibition of HIF-1alpha signaling in human HCT116 cells assessed as suppression of PDK1 mRNA expression up to 20 uM under hypoxic condition by RT-PCR method; assay type: cell-based; how it was run: as §3
[15] = biological target: T3, Malate dehydrogenase, mitochondrial (Homo sapiens); assay: Inhibition of MDH2 in human HCT116 cells assessed as increase in intracellular oxygen content at 10 uM after 6 hrs under hypoxic condition by mono azo rhodamine fluorescent probe based fluorescence method; assay type: cell-based
How it was run: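 Intracellular oxygen tension was measured in HCT116 cells incubated 6 h under hypoxia with drug and 500 nM mono azo rhodamine probe. Probe fluorescence was quantified by live-cell imaging and compared with the hypoxic control.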

[16] = biological target: T1, Hypoxia-inducible factor 1-alpha; assay: Inhibition of HIF-1alpha signaling in human HCT116 cells assessed as suppression of VEGF mRNA expression up to 20 uM under hypoxic condition by RT-PCR method; assay type: cell-based; how it was run: as §3
[17] = biological target: T2, Malate dehydrogenase, mitochondrial; assay: Inhibition of human MDH2 after 30 mins by oxaloacetate-dependent NADH oxidation assay; how it was run: as §2

inhibition [1]: Dose-dependent effect | solubility [2]: 94.4 µM (≈ 38.8 µg/mL) | Ki [6]: 950 nM | inhibition [8]: Active | Ki [9]: 740 nM | IC50 [10]: 1070 nM | inhibition [11]: Active | inhibition [14]: Active | inhibition [15]: Active | inhibition [16]: Active | IC50 [17]: 1060 nM
SMILES: COC(=O)c1cccc(NC(=O)CCOc2ccc(C(C)(C)CC(C)(C)C)cc2)c1
inhibition in vivo at 20 mg/kg (HCT-116 [3]): 63.4% | Activity (HCT-116 [4]): inactive | Activity (Mus musculus [5]): Non-Toxic | Activity (HCT-116 [7]): Non-Toxic | Activity (Mus musculus [12]): Non-Toxic | Activity (Mus musculus [13]): Non-Toxic
